Experimental data as given in PMC5306247 (European Journal of Drug Metabolism and Pharmacokinetics, 2016).
Values joined by “and” are separate entries in the source; they are usually repeats but may differ in a detail not shown here. Identical values can stand only once.

Tests used:
[1] = test system: platelet aggregation; settings: cited from earlier work
[2] = Clinical pharmacokinetics of CLP and its metabolites in plasma; format: in vivo, patients (human)
In short: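 Caucasian patients scheduled for PCI or coronarography got 75 mg daily for 7 days, fasting. On day 7, plasma was sampled at 0.5, 1, 2, 3, 4, 6, 12 and 24 h (44 patients) or at 0.5 and 2 h only (38). Plasma was spiked with piroxicam, acetonitrile-precipitated, filtered, dried and reconstituted for HPLC–MS/MS. Quantifiable ranges were parent 0.25–5, derivatized thiol metabolites 0.25–50 and main metabolite 50–10,000 ng/mL. Tmax was taken directly from measured concentrations.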

[3] = in vivo; cited from earlier work
[4] = cited from earlier work
[5] = test system: ADP-induced platelet aggregation; settings: 75 mg CLP daily
[6] = test system: CYP3A4; settings: cited from earlier work

In the case of `COC(=O)[C@H](c1ccccc1Cl)N1CCC(S)/C(=C\C(=O)O)C1` (stereo partly drawn) [H3], the antiaggregation properties [1] is listed as “only H4 exhibits antiaggregation properties”.

In the case of `COC(=O)C(c1ccccc1Cl)N1CCC(S)C(=CC(=O)O)C1` (stereo not drawn) [H4], the antiaggregation properties [1] is listed as “exhibits antiaggregation properties”.

For `COC(=O)[C@H](c1ccccc1Cl)N1CCc2sccc2C1` [CLP, Clopidogrel], the Tmax ([2]; human, plasma, oral, 75 mg) is listed as 1 h, the “share of absorbed drug undergoing bioactivation pathway to thiol metabolite” value [3] is listed as “Approximately 15%” and the “patients treated with CLP who respond poorly to the drug” value [4] is listed as 5–50%. For the same compound, the “median AUCagr for wt/wt genotype versus heterozygotes” value ([5]; samples 2–3 h after administration, p = 0.484) was “lower” and the “classification of patients by response to CLP” value ([5]; threshold for CLP resistance AUCagr above 486 AU*min) was “Almost all studied patients were classified as responders”.

For `O=C(O)[C@H](c1ccccc1Cl)N1CCc2sccc2C1` [CLPM], the “time after CLP administration up to which concentrations were quantifiable” value ([2]; patients, 75 mg CLP daily, day 7, plasma) was “up to 24 h”.

For `COC(=O)[C@H](c1ccccc1Cl)N1CCC2SC(=O)C=C2C1` (stereo partly drawn) [2-oxo-CLP], the “share of 2-oxo-CLP transformed into the thiol entities by CYP3A4” value [6] is listed as ~40% and 39.8%.
